In the RNAGym collection of RNA variant scans (doi:10.1126/science.aae0568):
This sample holds only a part of the variants without activity.

B1: tRNA (parent)
chain: GUUCCGUUGGCGUAAUGGUAACGCGUCUCCCUCCUAAGGAGAAGACUGCGGGUUCGAGUCCCGUACGGAACG

Variants of: B1
Assay: yeast fitness relative to wild type (ratio to wild type); higher = fitter; tRNA-Arg(CCU), competitive growth, 37 C, YPD
Outline: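 Variants of the tRNA-Arg(CCU) gene, chemically synthesised with a 3% per-site mutation rate at 69 sites, were placed at the native genomic locus in Saccharomyces cerevisiae. The pooled strains were competed in YPD at 37°C for 24 hours in six parallel replicates. Gene amplicons from the start population and from each end population were read by 100-nucleotide paired-end sequencing. Darwinian fitness relative to wild type came from changes in genotype frequencies; genotypes needed ≥ 100 starting reads, and estimates < 0.5 were set to 0.5.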

First: C5A G9A G41A U64A
Second: C5A C11A
The yeast fitness of the first is lower: ≤ 0.5 for the first, 0.592 for the second.

First: C5A C24U A37G A40G A42U C49U G67C A70G
Second: C4U G17A
The yeast fitness of the first is lower: ≤ 0.5 for the first, 0.973 for the second.

Going from C5A G39C to C5A C30A A43U A57G, the yeast fitness falls from 0.673 to ≤ 0.5.

C5A G12A G18A and C4U G10A C11G A20G C27G A65G cannot be ordered by yeast fitness: ≤ 0.5 for the first, ≤ 0.5 for the second.

Compared with C5A A40C C46U G52C, C5A C11G G48C is lower in yeast fitness: 0.547 for the first, ≤ 0.5 for the second.

C4U U19C A37U C62A and C5A A14U U53A cannot be ordered by yeast fitness: ≤ 0.5 for the first, ≤ 0.5 for the second.

C5A U16A A45G G50A G56A and C5G A14G A15G C30U A45G U64A cannot be ordered by yeast fitness: ≤ 0.5 for the first, ≤ 0.5 for the second.

First: C4U G10A
Second: C5A A20G C29A G51C G67C
The yeast fitness of the first is higher: 0.644 for the first, ≤ 0.5 for the second.

C4U U8G A20G U47G A57G and C4U U13A A14U C29U A37G U59C G68C cannot be ordered by yeast fitness: ≤ 0.5 for the first, ≤ 0.5 for the second.

First: C4U G18A G23C C24G C46G U64G
Second: C5A A42G G63C
The yeast fitness of the first is lower: ≤ 0.5 for the first, 0.59 for the second.

C4U U7C G23A A40U A42C C60A and C5A C29U A57G U59C cannot be ordered by yeast fitness: ≤ 0.5 for the first, ≤ 0.5 for the second.

First: C5A C46A G56C G68A A70G
Second: C4U U53G
The yeast fitness of the first is lower: ≤ 0.5 for the first, 0.558 for the second.

Going from C5A A14U A21C C61U to C5A A21G G67C, the yeast fitness rises from ≤ 0.5 to 0.933.

Compared with C5G A14C C29A C31G, C5A U16A A21G C27G C46U is lower in yeast fitness: 0.529 for the first, ≤ 0.5 for the second.

C4U U8A U13C U35C C46A and C4U G9A C22G A42U G56A cannot be ordered by yeast fitness: ≤ 0.5 for the first, ≤ 0.5 for the second.

Going from C5A A14U C27U C49G A57G to C5A A14G C31A C55A C61A G63A, the yeast fitness rises from ≤ 0.5 to 0.536.

Going from C5A C29G A43G to C5A C22A G50C G58A A69C, the yeast fitness rises from ≤ 0.5 to 0.607.

Going from C4U U13C C33U A65G to C5A C27G A57C, the yeast fitness falls from 0.617 to ≤ 0.5.

Compared with C5A C62G C66A, C4U G6A U13C U28C is higher in yeast fitness: ≤ 0.5 for the first, 0.616 for the second.

First: C5A G18C A45C G68A A70G
Second: C5A U16G A20G C29G
The yeast fitness of the first is lower: ≤ 0.5 for the first, 0.601 for the second.

Compared with C5A A20U, C5A U16C A45G G50A is lower in yeast fitness: 0.781 for the first, ≤ 0.5 for the second.

First: C5A U19G
Second: C4U G12A A20G C22U
The yeast fitness of the first is higher: 0.731 for the first, 0.532 for the second.

First: C5A G17A A21C C33G A43U
Second: C5G A14C G23C G38A G58C A70G
The yeast fitness of the first is lower: ≤ 0.5 for the first, 0.545 for the second.

C5A G52A G56A G58C and C5A U16A U35C A45G G50A cannot be ordered by yeast fitness: ≤ 0.5 for the first, ≤ 0.5 for the second.

Compared with C5A C30A G44A, C4U G6A G9A U13C U28C is lower in yeast fitness: 0.584 for the first, ≤ 0.5 for the second.

Compared with C4U G25A G67C, C5A U8C C11U C31A A37U G67C is lower in yeast fitness: 0.58 for the first, ≤ 0.5 for the second.

Compared with C4U G41A, C5A U16G A69C is lower in yeast fitness: 1.02 for the first, 0.69 for the second.

C5A U19A C62A and C4U U35C A45G C49G G56A A65C cannot be ordered by yeast fitness: ≤ 0.5 for the first, ≤ 0.5 for the second.

First: C4U G10C A14C C27G
Second: C5A C11G C27U G41C
The yeast fitness of the first is higher: 0.546 for the first, ≤ 0.5 for the second.

C5A A15C C29A G39A C60G A70G and C4U G39C C46G C49G cannot be ordered by yeast fitness: ≤ 0.5 for the first, ≤ 0.5 for the second.

C4U G10C U47C U59A A69U and C5A G17A C46A C55A cannot be ordered by yeast fitness: ≤ 0.5 for the first, ≤ 0.5 for the second.

C4U U7A A37C A40C G51A C55A G58A and C4U U16A A20U U35C G39C A42C C55G A70G cannot be ordered by yeast fitness: ≤ 0.5 for the first, ≤ 0.5 for the second.

Going from C4U G12A C31A A42U to C5A G18C C46U, the yeast fitness rises from ≤ 0.5 to 0.557.

Going from C4U U8A G25C A43U C60G to C4U G44A A69C, the yeast fitness rises from ≤ 0.5 to 0.568.

C4U G23C A36C C66U and C5A C30A C34U C46U cannot be ordered by yeast fitness: ≤ 0.5 for the first, ≤ 0.5 for the second.

C5A G25C G56C and C5A C24G U26A C29G U32A A65U cannot be ordered by yeast fitness: ≤ 0.5 for the first, ≤ 0.5 for the second.

Compared with C5A A40G C49G, C5A A21U C24U C27G A70G is lower in yeast fitness: 0.569 for the first, ≤ 0.5 for the second.

Going from C5A C24G A36G A65U to C5A G48C G67C, the yeast fitness rises from ≤ 0.5 to 0.591.

C5A U7C C34U C66U and C5A U16C U59G cannot be ordered by yeast fitness: ≤ 0.5 for the first, ≤ 0.5 for the second.

Going from C5A G48A C49G to C5G A14C C34G, the yeast fitness falls from 0.682 to ≤ 0.5.

C5A G12A C33U and C5A G18C U35G A57C U64A cannot be ordered by yeast fitness: ≤ 0.5 for the first, ≤ 0.5 for the second.

C5A C22G C27G A36U A40C A57U C66U and C5A G10C C24G cannot be ordered by yeast fitness: ≤ 0.5 for the first, ≤ 0.5 for the second.

C4U G6A C29G G41A C60A and C5A C33G C34A A40C C55U A65C cannot be ordered by yeast fitness: ≤ 0.5 for the first, ≤ 0.5 for the second.

Compared with C5A U7C G48C, C5A G17A C66U is higher in yeast fitness: ≤ 0.5 for the first, 0.587 for the second.

C5A A14U C31G G63A and C5A A37C C46U A65C cannot be ordered by yeast fitness: ≤ 0.5 for the first, ≤ 0.5 for the second.

Compared with C5A G67C, C5A A21C C24A G50C is lower in yeast fitness: 1.03 for the first, ≤ 0.5 for the second.

C5A G18C G48C A65C and C5A A36G G44A U47C A70U cannot be ordered by yeast fitness: ≤ 0.5 for the first, ≤ 0.5 for the second.

Going from C4U U32A G50A G67A to C5A A69U, the yeast fitness rises from ≤ 0.5 to 0.917.

First: C5A U19A G68C
Second: C4U U26G C62G
The yeast fitness of the first is higher: 0.539 for the first, ≤ 0.5 for the second.

Going from C5A A40U G67C to C4U U8A U32G U35A C62U A69C, the yeast fitness falls from 0.627 to ≤ 0.5.

C4U G18C C31U and C5A C34A C46U A57G cannot be ordered by yeast fitness: ≤ 0.5 for the first, ≤ 0.5 for the second.

C4U G9C C29G C34G C60G and C4U G6A U8G C31U G63A cannot be ordered by yeast fitness: ≤ 0.5 for the first, ≤ 0.5 for the second.

Compared with C5A A70G, C5A G25A C33G C46A C66A is lower in yeast fitness: 0.922 for the first, ≤ 0.5 for the second.

C5G A14U G23C C33A and C5A G17A A43U C55U cannot be ordered by yeast fitness: ≤ 0.5 for the first, ≤ 0.5 for the second.

Compared with C5A C27A, C4U U19A C30G A36C U47C is lower in yeast fitness: 0.936 for the first, ≤ 0.5 for the second.

First: C4U G17C C49G G50C
Second: C5G A14U C49A A57G
The yeast fitness of the first is higher: 0.652 for the first, 0.639 for the second.

Compared with C5A C60G, C4U G50C G51C G56A is lower in yeast fitness: 0.551 for the first, ≤ 0.5 for the second.

Compared with C5G A14U A21G G23A C31U G63C U64A C66G, C4U G6A C46G is higher in yeast fitness: ≤ 0.5 for the first, 0.623 for the second.

Compared with C5A G39A G44A C62G C66G, C4U G9A C24G A37C A57U is higher in yeast fitness: ≤ 0.5 for the first, 0.543 for the second.

C5A G41A C55A and C4U G10A A43U C55G G56A cannot be ordered by yeast fitness: ≤ 0.5 for the first, ≤ 0.5 for the second.

C5A C60U C61G and C5A C24G A69C cannot be ordered by yeast fitness: ≤ 0.5 for the first, ≤ 0.5 for the second.

First: C5A C24G A69U
Second: C5A G9A G10A A20G
The yeast fitness of the first is higher: 0.578 for the first, ≤ 0.5 for the second.

Going from C4U U7G C34G G51A to C4U G12C U26G C55U A69C, the yeast fitness rises from ≤ 0.5 to 0.504.

Going from C5A U8C A14G A21G A45C G56C to C5A C30U, the yeast fitness rises from ≤ 0.5 to 0.693.

C5A C29A C34G G68C and C5A U8A U16G A20U A36G C60G cannot be ordered by yeast fitness: ≤ 0.5 for the first, ≤ 0.5 for the second.

Compared with C4U G9A C61G, C5A G51C G63C A65C A70U is lower in yeast fitness: 0.566 for the first, ≤ 0.5 for the second.

First: C5G A14U A43U U54C
Second: C4U U35A
The yeast fitness of the first is higher: 0.666 for the first, 0.659 for the second.

Going from C4U U35C to C4U U7G G56C C60G C66U, the yeast fitness falls from 0.715 to ≤ 0.5.

C5A C33A G39C G51C C62U A69C and C5A U7A A21G cannot be ordered by yeast fitness: ≤ 0.5 for the first, ≤ 0.5 for the second.

Going from C5A C31G A40G to C5A G52C C66U, the yeast fitness falls from 0.529 to ≤ 0.5.

C4U G10A U28A A70U and C5A A20U C29A cannot be ordered by yeast fitness: ≤ 0.5 for the first, ≤ 0.5 for the second.

First: C4U U7A
Second: C5A C11U C34A A40U A42U C49A G50C A57C C66G
The yeast fitness of the first is higher: 0.743 for the first, ≤ 0.5 for the second.

Going from C5A C60G C61G to C5A U7G C29G C33U G44C A69C, the yeast fitness falls from 0.544 to ≤ 0.5.

First: C5A A14U A15C C24G U26A
Second: C5A A45U C55U G56A U59A C66G
The yeast fitness of the first is higher: 0.78 for the first, ≤ 0.5 for the second.

First: C5A U13G
Second: C5A A15C C29A A42C A45G G56C
The yeast fitness of the first is higher: 0.841 for the first, ≤ 0.5 for the second.

C5A U7C C49A A69C and C5A C22U U35C C49U C66U cannot be ordered by yeast fitness: ≤ 0.5 for the first, ≤ 0.5 for the second.

Going from C5A C31G U47A to C5A C60G C66U G67A, the yeast fitness falls from 0.745 to ≤ 0.5.

First: C5A C24G U26A C29G U32A G48A C66G G67U
Second: C5A A40C
The yeast fitness of the first is lower: ≤ 0.5 for the first, 0.727 for the second.

C4U U19A G44C U53G and C4U G12A G39C G44A A57U cannot be ordered by yeast fitness: ≤ 0.5 for the first, ≤ 0.5 for the second.

C4U U26C A36C A37G U64A A70C and C5A U28C U35C C66U cannot be ordered by yeast fitness: ≤ 0.5 for the first, ≤ 0.5 for the second.

C5A A15G C24U C29U C30G U35G and C5A G58C C60A A70C cannot be ordered by yeast fitness: ≤ 0.5 for the first, ≤ 0.5 for the second.

First: C5A A20G G39C G52A
Second: C5G A14U G18A A21U A42G C62U A65C
The yeast fitness of the first is higher: 0.593 for the first, ≤ 0.5 for the second.

Compared with C5A U16A A45G G50A, C5A C11U A21C is higher in yeast fitness: 0.529 for the first, 0.654 for the second.

C5A U32C A36G showed a yeast fitness of 0.53.
